Data on 30 compounds can be found in ChEMBL document CHEMBL1139369, “Discovery and structure-activity relationship of P1-P3 ketoamide derived macrocyclic inhibitors of hepatitis C virus NS3 protease” (J Med Chem, 2009).

Data set [1] in a line: Binding affinity to HCV NS3 protease. Further details: species or system Hepacivirus hominis.
Data set [2] relates to Hepatitis C virus. Briefly: Antiviral activity against HCV by genotype 1 replicon based cellular assay. It is filed as functional, Hepacivirus hominis. In general terms: Replicon systems follow genome replication, usually without infectious particles.
A short description of data set [3]: (§1) AUC (0 to 6 hrs) in rat at 10 mg/kg, po. It is filed as ADME, organism-based, Plasma. The arrangement: time < 6 hr, dose 10 mg/kg, route oral. The following applies: plasma. In short, it runs like this: (§2)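 Rapid rat assay: oral dosing at 10 mg/kg in 0.4% HPMC. Blood drawn periodically and pooled; plasma AUC calculated over 0–6 h.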
Data set [4] deals with Rattus norvegicus. The description is as §1. The class given is ADME, organism-based, Plasma. The arrangement: time < 6 hr, dose 10 mg/kg, route oral. The following applies: in vivo, 6 h. The gist of the method:
as §2

Data set [5] in a line: Ratio of Ki for human neutrophil elastase to Ki for HCV NS3 protease. The gist of the method: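 Selectivity index: Ki* against human neutrophil elastase divided by Ki* against HCV NS3 protease, both from enzyme binding measurements.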
Data set [6] in a line: AUC (0 to 6 hrs) in rat at 5 mg/kg, po. It is filed as ADME, organism-based. Further details: time < 6 hr, dose 5 mg/kg, route oral. The following applies: plasma. The gist of the method:
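Rapid rat plasma-level assay with oral dosing at 5 mg/kg in 0.4% HPMC; plasma exposure expressed as AUC.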

Molecules are shown by their SMILES. Activity calls are given as the source filed them. The calls are words filed in the database; no cut-off is given here.

Turning to `CC(C)(C)OC(=O)N[C@H]1CCCCCCCCCC[C@@H](C(=O)C(=O)NCC(=O)NCc2ccccc2)NC(=O)[C@@H]2[C@H]3[C@@H](CN2C1=O)C3(C)C`, in data set [1], the Ki came out at 89 nM. In data set [2], this compound yielded an EC90 of 2000 nM.
On to `C=CCCCC[C@H](NC(=O)[C@@H]1[C@H]2[C@@H](CN1C(=O)[C@H](CCCCC=C)NC(=O)OC(C)(C)C)C2(C)C)C(=O)C(N)=O`, for which the Ki in data set [1] stood at 250 nM.
In data set [1], `C=CCNC(=O)C(=O)[C@@H]1CCCCCCCCC[C@H](NC(=O)N[C@H](CN(C)S(=O)(=O)c2cccs2)C(C)(C)C)C(=O)N2CC3C([C@H]2C(=O)N1)C3(C)C` (single isomer, unassigned) returned a Ki of 5 nM. The same compound had an AUC(0-t) at 6 h in data set [3] of 1.26 µM·h.
Take `C=CCNC(=O)C(=O)[C@@H]1CCCCCCCCC[C@H](NC(=O)N[C@H](CN2Cc3sccc3S2(=O)=O)C(C)(C)C)C(=O)N2C[C@@H]3[C@H]([C@H]2C(=O)N1)C3(C)C`: the affinity in data set [1], expressed as Ki, was 7 nM. The EC90 in data set [2] was determined as 150 nM. For the same compound, the AUC(0-t) at 6 h in data set [3] came to 0.84 µM·h.
`CN(C[C@@H](NC(=O)N[C@H]1CCCCCCCCC[C@@H](C(=O)C(N)=O)NC(=O)[C@@H]2[C@H]3[C@@H](CN2C1=O)C3(C)C)C(C)(C)C)S(=O)(=O)c1cccs1` displayed a Ki in data set [1] of 2 nM. In data set [2], this compound yielded an EC90 of 70 nM.
For `CC1(NC(=O)N[C@H]2CCCCCCCCCC[C@@H](C(=O)C(N)=O)NC(=O)[C@@H]3C4C(CN3C2=O)C4(C)C)CCCCC1` (single isomer, unassigned), in that order: 36 nM and 400 nM.
With `CC1(C)C2CN3C(=O)[C@@H](NC(=O)N[C@H](C(=O)C4CC4)C4CCCCC4)CCCCCCCCC[C@@H](C(=O)C(N)=O)NC(=O)[C@@H]3C21` (single isomer, unassigned), the Ki in data set [1] worked out at 11 nM. This compound also gave a concentration for an effect of 90% (EC90) in data set [2] of 180 nM.
In data set [1], `CN(C[C@@H](NC(=O)N[C@H]1CCCCCCCCC[C@@H](C(=O)C(N)=O)NC(=O)[C@@H]2C3C(CN2C1=O)C3(C)C)C(C)(C)C)S(C)(=O)=O` (single isomer, unassigned) registered a Ki of 3 nM. Also, the EC90 in data set [2] came to 250 nM.
As for `C=CCNC(=O)C(=O)[C@@H]1CCCCCCCCC[C@H](NC(=O)N[C@H](C(=O)C2CC2)C(C)C)C(=O)N2CC3C([C@H]2C(=O)N1)C3(C)C` (single isomer, unassigned), in data set [1], affinity was put at a Ki of 20 nM. Besides, the EC90 in data set [2] was found to be 480 nM. Further, the Activity result in data set [4] was “Not Active”.
Compound `CC(C)(C)NC(=O)N[C@H](C(=O)N1CC2C([C@H]1C(=O)NC(CC1CCC1)C(=O)C(N)=O)C2(C)C)C(C)(C)C` (single isomer, unassigned) [BOCEPREVIR] yielded a Ki in data set [1] of 14 nM. Further, in data set [2], the EC90 stood at 350 nM. In data set [5], the Ratio Ki came out at 2200.
In data set [1], `C=CCNC(=O)C(=O)[C@@H]1CCCCCCCCC[C@H](NC(=O)N[C@H](CN2C(=O)c3ccccc3C2=O)C(C)(C)C)C(=O)N2CC3C([C@H]2C(=O)N1)C3(C)C` (single isomer, unassigned) gave a Ki of 16 nM. This compound showed an EC90 in data set [2] of 100 nM. The AUC(0-t) at 6 h in data set [3] came to 1.2 µM·h.
In the case of `CCNC(=O)C(=O)[C@@H]1CCCCCCCCC[C@H](NC(=O)N[C@H](CN(C)S(=O)(=O)c2cccs2)C(C)(C)C)C(=O)N2CC3C([C@H]2C(=O)N1)C3(C)C` (single isomer, unassigned), in data set [1], affinity was put at a Ki of 10 nM.
In data set [1], `CC(C)(C)NC(=O)N[C@H]1CCCCCCCCCC[C@@H](C(=O)C(N)=O)NC(=O)[C@H]2[C@H]3[C@@H](CN2C1=O)C3(C)C` gave a Ki of 59 nM. The same compound registered an EC90 in data set [2] of 1000 nM.
For `CC(C)[C@H](NC(=O)N[C@H]1CCCCCCCCC[C@@H](C(=O)C(N)=O)NC(=O)[C@@H]2C3C(CN2C1=O)C3(C)C)C(=O)C1CC1` (single isomer, unassigned), in that order: 11 nM and 100 nM.
On to `C=CCNC(=O)C(=O)[C@@H]1CCCCCCCCC[C@H](NC(=O)N[C@H](CN2C(=O)C3CCC(C3)C2=O)C(C)(C)C)C(=O)N2CC3C([C@H]2C(=O)N1)C3(C)C` (single isomer, unassigned), for which affinity in data set [1] was put at a Ki of 3 nM. This compound also came in with an EC90 in data set [2] of 15 nM. Moreover, the AUC(0-t) at 6 h in data set [3] turned out to be 0.31 µM·h.
Compound `CN(C)C(=O)[C@@H](NC(=O)CNC(=O)C(=O)[C@@H]1CCCCCCCCCC[C@H](NC(=O)NC(C)(C)C)C(=O)N2C[C@@H]3[C@H]([C@H]2C(=O)N1)C3(C)C)c1ccccc1` returned a Ki in data set [1] of 6 nM. Besides, the EC90 in data set [2] turned out to be 1000 nM. For the same compound, in data set [5], the Ratio Ki came out at 980.
In data set [1], `CC(C)(C)OC(=O)N[C@H]1CCCCCCCCCC[C@@H](C(=O)C(N)=O)NC(=O)[C@@H]2C3C(CN2C1=O)C3(C)C` (single isomer, unassigned) returned a Ki of 59 nM. Also, in data set [2], the EC90 is 900 nM.
In data set [1], `C=CCNC(=O)C(=O)[C@@H]1CCCCCCCCC[C@H](NC(=O)N[C@H](CN2C(=O)CN(C)CC2=O)C(C)(C)C)C(=O)N2CC3C([C@H]2C(=O)N1)C3(C)C` (single isomer, unassigned) came in with a Ki of 4 nM. Also, the EC90 in data set [2] was 30 nM. In data set [3], this compound gave an AUC(0-t) at 6 h of 0.28 µM·h.
As to `CC(C)(C)OC(=O)[C@@H](NC(=O)N[C@H]1CCCCCCCCCC[C@@H](C(=O)C(N)=O)NC(=O)[C@@H]2[C@H]3[C@@H](CN2C1=O)C3(C)C)C(C)(C)C`, in data set [1], the Ki amounted to 37 nM. In addition, in data set [2], it took 400 nM to reach the 90% level (EC90).
On to `CN(C)C(=O)[C@@H](NC(=O)CNC(=O)C(=O)[C@@H]1CCCCCCCCCC[C@H](NC(=O)OC(C)(C)C)C(=O)N2CC3C([C@H]2C(=O)N1)C3(C)C)c1ccccc1` (single isomer, unassigned), for which, in data set [1], the Ki amounted to 6 nM. The same compound came in with an EC90 in data set [2] of 600 nM. Besides, in data set [5], the Ratio Ki worked out at 780.
On to `C=CCNC(=O)C(=O)[C@@H]1CCCCCCCCC[C@H](NC(=O)N[C@H](CN(C)S(C)(=O)=O)C(C)(C)C)C(=O)N2C[C@@H]3[C@H]([C@H]2C(=O)N1)C3(C)C`, for which the Ki in data set [1] stood at 3 nM. Further, the EC90 in data set [2] is 55 nM. Further, the AUC(0-t) at 6 h in data set [3] turned out to be 0.36 µM·h.
Consider `CCCNC(=O)C(=O)[C@@H]1CCCCCCCCC[C@H](NC(=O)N[C@H](CN(C)S(=O)(=O)c2cccs2)C(C)(C)C)C(=O)N2CC3C([C@H]2C(=O)N1)C3(C)C` (single isomer, unassigned), for which the Ki in data set [1] amounted to 14 nM.
Take `C=CCNC(=O)C(=O)[C@@H]1CCCCCCCCC[C@H](NC(=O)N[C@H](C(=O)C2CC2)C2CCCCC2)C(=O)N2C[C@@H]3[C@H]([C@H]2C(=O)N1)C3(C)C`: the Ki in data set [1] turned out to be 6 nM. Also, in data set [2], the 90% effect level (EC90) was put at 280 nM. For the same compound, the Activity result in data set [4] was “Not Active”.
The compound `C=CCNC(=O)C(=O)[C@@H]1CCCCCCCCC[C@H](NC(=O)N[C@H](CN2C(=O)CC(C)(C)CC2=O)C(C)(C)C)C(=O)N2CC3C([C@H]2C(=O)N1)C3(C)C` (single isomer, unassigned) displayed an inhibition constant (Ki) in data set [1] of 2 nM. For the same compound, the EC90 in data set [2] was 20 nM. This compound also came in with an AUC(0-t) at 6 h in data set [3] of 1.1 µM·h.
In turn, `C=CCNC(=O)C(=O)[C@@H]1CCCCCCCCC[C@H](NC(=O)N[C@H](CN(C)S(=O)(=O)N(C)C)C(C)(C)C)C(=O)N2C[C@@H]3[C@H]([C@H]2C(=O)N1)C3(C)C` gave a Ki in data set [1] of 13 nM. In data set [2], this compound returned an EC90 of 60 nM. The AUC(0-t) at 6 h in data set [6] was 1.04 µM·h.
With `CN(C)C(=O)[C@@H](NC(=O)CNC(=O)C(=O)[C@@H]1CCCC/C=C/CCCC[C@H](NC(=O)OC(C)(C)C)C(=O)N2CC3C([C@H]2C(=O)N1)C3(C)C)c1ccccc1` (single isomer, unassigned), the Ki in data set [1] turned out to be 5 nM. The compound also gave an EC90 in data set [2] of 300 nM. Moreover, the Ratio Ki in data set [5] turned out to be 1400.
In data set [1], `C=CCNC(=O)C(=O)[C@@H]1CCCCCCCCC[C@H](NC(=O)N[C@H](CN(C)S(=O)(=O)c2ccccn2)C(C)(C)C)C(=O)N2CC3C([C@H]2C(=O)N1)C3(C)C` (single isomer, unassigned) registered a Ki of 7 nM. This compound also yielded an EC90 in data set [2] of 90 nM. The compound also showed an AUC(0-t) at 6 h in data set [3] of 0.84 µM·h.
`CC(C)(C)NC(=O)C(=O)[C@@H]1CCCCCCCCCC[C@H](NC(=O)OC(C)(C)C)C(=O)N2CC3C([C@H]2C(=O)N1)C3(C)C` (single isomer, unassigned): the Ki in data set [1] came out at 6000 nM. The outcome in data set [2] (Hepacivirus hominis) was inactive.
In data set [1], `CN(C[C@@H](NC(=O)N[C@H]1CCCCCCCCC[C@@H](C(=O)C(=O)NCC2CC2)NC(=O)[C@@H]2C3C(CN2C1=O)C3(C)C)C(C)(C)C)S(=O)(=O)c1cccs1` (single isomer, unassigned) had a Ki of 21 nM. This compound also showed an AUC(0-t) at 6 h in data set [3] of 0.4 µM·h.
Take `C=CCNC(=O)C(=O)[C@@H]1CCCCCCCCC[C@H](NC(=O)N[C@H](CN2CCC(C)(C)CC2=O)C(C)(C)C)C(=O)N2C[C@@H]3[C@H]([C@H]2C(=O)N1)C3(C)C`: the Ki in data set [1] was 2 nM. The compound also showed an EC90 in data set [2] of 20 nM. In addition, the AUC(0-t) at 6 h in data set [3] was 1.5 µM·h.

As a reminder, the Ki is a dissociation constant, usually derived from enzyme kinetics or from competition with a known ligand. In general, EC90 refers to the concentration needed for an effect of 90%. Higher therefore signals a need for much substance. The AUC(0-t) is exposure summed from dosing to a finite time, without extrapolation to infinity.
